Experimental data taken from paper PMC3658176 (Cancer cell, 2013).
Where no end group is shown, it is not given here.

Legend:
H2-K^b = target: T1, H2-K^b (Mus musculus, UniProt P01901); experiment: Cell-free competition MHC peptide binding assay, purified H2-K^b
T1 sequence (P01901 22-369): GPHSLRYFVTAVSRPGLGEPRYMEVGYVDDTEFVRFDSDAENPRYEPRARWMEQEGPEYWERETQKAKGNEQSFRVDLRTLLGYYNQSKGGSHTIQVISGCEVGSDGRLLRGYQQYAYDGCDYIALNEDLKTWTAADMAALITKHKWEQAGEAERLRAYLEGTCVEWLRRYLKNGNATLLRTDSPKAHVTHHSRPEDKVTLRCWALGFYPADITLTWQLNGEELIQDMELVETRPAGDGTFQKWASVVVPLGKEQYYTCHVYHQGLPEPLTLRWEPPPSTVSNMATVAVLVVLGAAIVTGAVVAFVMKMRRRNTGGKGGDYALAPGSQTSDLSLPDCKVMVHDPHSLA
T1 sequence (P01887 21-119 partner): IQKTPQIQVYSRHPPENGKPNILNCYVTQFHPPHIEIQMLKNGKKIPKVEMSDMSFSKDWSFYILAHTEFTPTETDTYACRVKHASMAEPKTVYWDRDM

H2-D^b = target: T2, H2-D^b (Mus musculus, UniProt P01899); experiment: Cell-free competition MHC peptide binding assay, purified H2-D^b
T2 sequence (P01899 25-362): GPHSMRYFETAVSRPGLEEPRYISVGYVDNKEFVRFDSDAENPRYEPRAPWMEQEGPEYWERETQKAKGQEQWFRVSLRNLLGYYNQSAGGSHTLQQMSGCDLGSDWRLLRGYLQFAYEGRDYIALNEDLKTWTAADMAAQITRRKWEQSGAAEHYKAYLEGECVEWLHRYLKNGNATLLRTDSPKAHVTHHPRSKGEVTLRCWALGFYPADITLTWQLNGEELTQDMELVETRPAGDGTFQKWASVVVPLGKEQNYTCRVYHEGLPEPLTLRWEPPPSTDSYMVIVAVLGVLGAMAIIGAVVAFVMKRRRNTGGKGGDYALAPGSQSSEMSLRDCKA
T2 sequence (P01887 21-119 partner): T1 sequence (P01887 21-119 partner)

HLA-A*0201 = HLA-A*0201 (Homo sapiens, UniProt P04439, D140Y/D185E/D98H/E176V/E277Q/G131W/G231S/I119V/I121R/I166T/I218V/L300P/L318F/N151K/N90K/P208A/P217A/Q86G/Q94H/R138H/R169H/T345S); experiment: Cell-free competition MHC peptide binding assay, purified HLA-A*0201
In short: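 Purified MHC class I molecule incubated with a labelled probe peptide and graded concentrations of unlabelled test peptide. IC50 taken as the inhibitor peptide concentration that displaces half of the probe. Labelled probe concentration was below MHC concentration. Under these conditions, and where IC50 ≥ MHC concentration, IC50 approximates KD.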

| Molecule | IC50 (H2-K^b) | IC50 (H2-D^b) | further results |
| --- | --- | --- | --- |
| CC[C@H](C)[C@H](NC(=O)[C@@H](NC(=O)[C@@H](N)CO)[C@@H](C)CC)C(=O)N[C@@H](CC(N)=O)C(=O)N[C@@H](Cc1ccccc1)C(=O)N[C@@H](CCC(=O)O)C(=O)N[C@@H](CCCCN)C(=O)N[C@@H](CC(C)C)C(=O)O [OVA257–264] | 0.9 nM |  |  |
| EGPRNQDWL [EGP] |  | 454 nM |  |
| EGSRNQDWL [mgp100_25–33] |  | 23000 nM |  |
| FMDGTMSQV [Tyr369–377] |  |  | IC50 (HLA-A*0201): 4.2 nM |
| KVPRNQDWL [hgp100_25–33] |  | 186 nM |  |
| SIYRYYGL [SIY] | 1.1 nM |  |  |
